Measured values collected from several papers.
Protocols differ between the studies behind these lines.
AKR1C2: Aldo-keto reductase family 1 member C2 (AKR1C2, Homo sapiens, UniProt P52895)
Neuronal acetylcholine receptor; alpha3/beta2: Neuronal acetylcholine receptor; alpha3/beta2 (Rattus norvegicus, UniProt P04757+P12390)

O=C(O)C(F)F — IC50 (AKR1C2; enzyme activity, inhibitor, fluorescence): > 50 µM
O=C(NC[C@H]1C[C@@H]2CCN1C[C@@H]2CN1C[C@@H]2C[C@H](C1)c1cccc(=O)n1C2)c1ccc2c(c1)OCO2 — IC50 (Atypical kinase COQ8A, mitochondrial (COQ8A, Homo sapiens, UniProt Q8NI60); ligand displacement, TR-FRET): 13.7 µM
CC[C@H](C)[C@H](NC(C)=O)C(=O)N[C@@H](CCC(=O)O)C(=O)N[C@H](C(=O)N[C@H](C=O)CC(=O)O)[C@@H](C)O — IC50 (Caspase-4 (Casp4, Mus musculus, UniProt P70343); enzyme activity, inhibitor): 0.162 µM
COC(=O)c1cc(N(C)C(=O)c2ccn3ncc(-c4ccc(C(=O)O)cc4)c3c2)ccc1Cl — IC50 (Vascular endothelial growth factor receptor 1 (FLT1, Homo sapiens, UniProt P17948); enzyme activity, inhibitor): > 30 µM
COc1ccc2[nH]c3c(c2c1)CCN(C)CC3 — IC50 (Neuronal acetylcholine receptor; alpha3/beta2; ion current, antagonist, two-electrode voltage clamp; oocytes): 28.3 µM
O=C(O)C(F)(OC(F)(F)C(F)(F)C(F)(F)F)C(F)(F)F (centres unmarked) — IC50 (AKR1C2; enzyme activity, inhibitor, fluorescence): 13.8 µM
COc1ccc2c3c([nH]c2c1)CCN(C)CC3 — IC50 (Neuronal acetylcholine receptor; alpha3/beta2; ion current, antagonist, two-electrode voltage clamp; oocytes): 27.6 µM
CNC(=O)c1ccc(-c2cnn3ccc(C(=O)N(C)c4ccc(Cl)c(C(=O)OC)c4)cc23)cc1 — IC50 (Serine/threonine-protein kinase Nek11 (NEK11, Homo sapiens, UniProt Q8NG66); enzyme activity, inhibitor): > 30 µM
